ChEMBL document CHEMBL5058577, “EUbOPEN Chemogenomics Library 2 (Multiplex)” (2022)

System: HEK-293T
Test: Multiplex assay against HEK293T
Format: toxicity, cell-based
Details: human
How it was run: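 On a CQ1 microscope at 37°C and 5% CO2, live cells were imaged after compound addition. They had been stained at seeding with Hoechst33342, BioTracker Green Microtubule Cytoskeleton Dye, MitoTracker Red and Annexin V Alexa Fluor 680. CellPathfinder machine-learning gating assigned cells to Hoechst high-intensity objects or normal cells, normal cells to healthy, pyknosed or fragmented nuclei, and pyknosed cells to mitotic or apoptotic. Tubulin, mitochondrial-mass and membrane-permeability phenotypes are per cents of healthy-nucleus cells.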

[1] = 12 h, 1 µM, compound concentration 1 uM, replicate 1
[2] = 12 h, 1 µM, compound concentration 1 uM, replicate 2
[3] = 12 h, 10 µM, compound concentration 10 uM, replicate 1
[4] = 12 h, 10 µM, compound concentration 10 uM, replicate 2
[5] = 24 h, 1 µM, compound concentration 1 uM, replicate 1
[6] = 24 h, 1 µM, compound concentration 1 uM, replicate 2
[7] = 24 h, 10 µM, compound concentration 10 uM, replicate 1
[8] = 24 h, 10 µM, compound concentration 10 uM, replicate 2
[9] = 48 h, 1 µM, compound concentration 1 uM, replicate 1
[10] = 48 h, 1 µM, compound concentration 1 uM, replicate 2
[11] = 48 h, 10 µM, compound concentration 10 uM, replicate 1
[12] = 48 h, 10 µM, compound concentration 10 uM, replicate 2

O=C(NCCO)c1cccc(-c2cc(Nc3ccc(OC(F)(F)F)cc3)ncn2)c1
Population Apoptotic (%) [1]: 27% | Population Fragmented Nuclei (%) [1]: 7% | Population Healthy Nuclei (%) [1]: 78% | Population Hoechst High Intensity Objects (%) [1]: 8% | Population Membrane Permeable-Phenotype (%) [1]: 0% | Population Mitochondria Different-Phenotype (%) [1]: 47% | Population Mitotic Cells (%) [1]: 72% | Population Normal (%) [1]: 91% | Population Pyknosed Nuclei (%) [1]: 13% | Population Tubulin-Different-Phenotype (%) [1]: 23% | Total Cell Count [1]: 409 | Population Apoptotic (%) [2]: 40% | Population Fragmented Nuclei (%) [2]: 4% | Population Healthy Nuclei (%) [2]: 77% | Population Hoechst High Intensity Objects (%) [2]: 6% | Population Mitochondria Different-Phenotype (%) [2]: 60% | Population Mitotic Cells (%) [2]: 59% | Population Normal (%) [2]: 93% | Population Pyknosed Nuclei (%) [2]: 17% | Population Tubulin-Different-Phenotype (%) [2]: 16% | Total Cell Count [2]: 262 | Population Apoptotic (%) [3]: 55% | Population Fragmented Nuclei (%) [3]: 6% | Population Healthy Nuclei (%) [3]: 76% | Population Hoechst High Intensity Objects (%) [3]: 10% | Population Membrane Permeable-Phenotype (%) [3]: 0% | Population Mitochondria Different-Phenotype (%) [3]: 69% | Population Mitotic Cells (%) [3]: 44% | Population Normal (%) [3]: 89% | Population Pyknosed Nuclei (%) [3]: 17% | Population Tubulin-Different-Phenotype (%) [3]: 49% | Total Cell Count [3]: 374 | Population Apoptotic (%) [4]: 63% | Population Fragmented Nuclei (%) [4]: 5% | Population Healthy Nuclei (%) [4]: 73% | Population Hoechst High Intensity Objects (%) [4]: 12% | Population Mitochondria Different-Phenotype (%) [4]: 74% | Population Mitotic Cells (%) [4]: 36% | Population Normal (%) [4]: 87% | Population Pyknosed Nuclei (%) [4]: 21% | Population Tubulin-Different-Phenotype (%) [4]: 26% | Total Cell Count [4]: 325 | Population Apoptotic (%) [5]: 26% | Population Fragmented Nuclei (%) [5]: 11% | Population Healthy Nuclei (%) [5]: 78% | Population Hoechst High Intensity Objects (%) [5]: 4% | Population Membrane Permeable-Phenotype (%) [5]: 0% | Population Mitochondria Different-Phenotype (%) [5]: 21% | Population Mitotic Cells (%) [5]: 73% | Population Normal (%) [5]: 95% | Population Pyknosed Nuclei (%) [5]: 10% | Population Tubulin-Different-Phenotype (%) [5]: 15% | Total Cell Count [5]: 538 | Population Apoptotic (%) [6]: 41% | Population Fragmented Nuclei (%) [6]: 7% | Population Healthy Nuclei (%) [6]: 79% | Population Hoechst High Intensity Objects (%) [6]: 6% | Population Mitochondria Different-Phenotype (%) [6]: 38% | Population Mitotic Cells (%) [6]: 58% | Population Normal (%) [6]: 93% | Population Pyknosed Nuclei (%) [6]: 13% | Population Tubulin-Different-Phenotype (%) [6]: 17% | Total Cell Count [6]: 331 | Population Apoptotic (%) [7]: 39% | Population Fragmented Nuclei (%) [7]: 5% | Population Healthy Nuclei (%) [7]: 80% | Population Hoechst High Intensity Objects (%) [7]: 7% | Population Membrane Permeable-Phenotype (%) [7]: 0% | Population Mitochondria Different-Phenotype (%) [7]: 61% | Population Mitotic Cells (%) [7]: 60% | Population Normal (%) [7]: 92% | Population Pyknosed Nuclei (%) [7]: 14% | Population Tubulin-Different-Phenotype (%) [7]: 38% | Total Cell Count [7]: 447 | Population Apoptotic (%) [8]: 50% | Population Fragmented Nuclei (%) [8]: 6% | Population Healthy Nuclei (%) [8]: 77% | Population Hoechst High Intensity Objects (%) [8]: 14% | Population Mitochondria Different-Phenotype (%) [8]: 56% | Population Mitotic Cells (%) [8]: 50% | Population Normal (%) [8]: 85% | Population Pyknosed Nuclei (%) [8]: 15% | Population Tubulin-Different-Phenotype (%) [8]: 22% | Total Cell Count [8]: 354 | Population Apoptotic (%) [9]: 17% | Population Fragmented Nuclei (%) [9]: 12% | Population Healthy Nuclei (%) [9]: 80% | Population Hoechst High Intensity Objects (%) [9]: 3% | Population Membrane Permeable-Phenotype (%) [9]: 2% | Population Mitochondria Different-Phenotype (%) [9]: 17% | Population Mitotic Cells (%) [9]: 82% | Population Normal (%) [9]: 96% | Population Pyknosed Nuclei (%) [9]: 7% | Population Tubulin-Different-Phenotype (%) [9]: 13% | Total Cell Count [9]: 897 | Population Apoptotic (%) [10]: 37% | Population Fragmented Nuclei (%) [10]: 9% | Population Healthy Nuclei (%) [10]: 79% | Population Hoechst High Intensity Objects (%) [10]: 5% | Population Membrane Permeable-Phenotype (%) [10]: 0% | Population Mitochondria Different-Phenotype (%) [10]: 23% | Population Mitotic Cells (%) [10]: 62% | Population Normal (%) [10]: 94% | Population Pyknosed Nuclei (%) [10]: 10% | Population Tubulin-Different-Phenotype (%) [10]: 9% | Total Cell Count [10]: 476 | Population Apoptotic (%) [11]: 41% | Population Fragmented Nuclei (%) [11]: 10% | Population Healthy Nuclei (%) [11]: 79% | Population Hoechst High Intensity Objects (%) [11]: 8% | Population Membrane Permeable-Phenotype (%) [11]: 1% | Population Mitochondria Different-Phenotype (%) [11]: 36% | Population Mitotic Cells (%) [11]: 58% | Population Normal (%) [11]: 91% | Population Pyknosed Nuclei (%) [11]: 10% | Population Tubulin-Different-Phenotype (%) [11]: 18% | Total Cell Count [11]: 595 | Population Apoptotic (%) [12]: 58% | Population Fragmented Nuclei (%) [12]: 16% | Population Healthy Nuclei (%) [12]: 72% | Population Hoechst High Intensity Objects (%) [12]: 17% | Population Membrane Permeable-Phenotype (%) [12]: 0% | Population Mitotic Cells (%) [12]: 41% | Population Normal (%) [12]: 82% | Population Pyknosed Nuclei (%) [12]: 11% | Population Tubulin-Different-Phenotype (%) [12]: 13% | Total Cell Count [12]: 504
